Consider 25 compounds from ChEMBL document CHEMBL3352602, “One-pot synthesis and antiproliferative activity of novel 2,4-diaminopyrimidine derivatives bearing piperidine and piperazine moieties” (Eur J Med Chem, 2014).

What is called IC50 is the concentration that inhibits the measured activity by half. Read a high IC50 as a need for much substance.

In assay [1] the test system is A549. Put plainly: Cytotoxicity against human A549 cells after 48 hrs by MTT assay. The format is functional, cell-based. The note with it: A549, 48 h. The procedure, abridged:
(§1)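 MTT assay on cells grown in DMEM with 10% FBS and split at 70-80% confluence by trypsinization. Seeded 1×10^4 cells/well, attached 24 h at 37 °C. Compounds came from 10 mM DMSO stocks diluted in medium to a concentration series, with 0.1% DMSO as negative control. Cells were exposed for 48 h at 37 °C, then given MTT for 4 h. Formazan was dissolved in DMSO and read at 570 nm. IC50 was fitted from % inhibition versus control, mean of three independent experiments.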

For the next assay, the system named is HepG2. Put plainly: Cytotoxicity against human HepG2 cells after 48 hrs by MTT assay. To be noted: HepG2, 48 h. The format is functional, cell-based. The procedure, abridged: as §1
The test system of assay [2] is MDA-MB-231. Put plainly: Cytotoxicity against human MDA-MB-231 cells after 48 hrs by MTT assay. The note with it: MDA-MB-231, 48 h. The class given is functional, cell-based. The procedure, abridged: as §1
Background: Tetrazolium dyes change colour on reduction, which living cells bring about.

Another assay deals with MCF7. Put plainly: Cytotoxicity against human MCF7 cells after 48 hrs by MTT assay. The class given is functional, cell-based. The note with it: MCF7, 48 h. The procedure, abridged: as §1
Assay [3] has as its system MDA-MB-231. Nature of the assay: Induction of cell cycle arrest in human MDA-MB-231 cells assessed as accumulation at subG1 phase at 40 uM after 48 hrs by propidium iodide staining based FACS analysis (reference value: 1.69%). The format is functional. A general note: In flow cytometry, cells or beads pass a laser one at a time.
The test system of assay [4] is MDA-MB-231. Put plainly: Cytotoxicity against human MDA-MB-231 cells after 48 hrs by MTT assay relative to fluorouracil. The format is functional.
The subject of assay [5] is MDA-MB-231. Put plainly: Induction of cell cycle arrest in human MDA-MB-231 cells assessed as accumulation at G2/M phase after 48 hrs by propidium iodide staining based FACS analysis (reference value: 18.12%). The format is functional.
Assay [6] concerns MDA-MB-231. Nature of the assay: Induction of cell cycle arrest in human MDA-MB-231 cells assessed as accumulation at G0/G1 phase at 80 uM after 48 hrs by propidium iodide staining based FACS analysis (reference value: 37.97%). The format is functional.
Assay [7] concerns MDA-MB-231. Put plainly: Induction of cell cycle arrest in human MDA-MB-231 cells assessed as accumulation at subG1 phase at 80 uM after 48 hrs by propidium iodide staining based FACS analysis (reference value: 1.69%). The class given is functional.
The test system of assay [8] is MDA-MB-231. Put plainly: Induction of cell cycle arrest in human MDA-MB-231 cells assessed as accumulation at G0/G1 phase at 40 uM after 48 hrs by propidium iodide staining based FACS analysis (reference value: 37.97%). The class given is functional.
For assay [9], the system named is MDA-MB-231. Nature of the assay: Induction of cell cycle arrest in human MDA-MB-231 cells assessed as accumulation at S phase at 80 uM after 48 hrs by propidium iodide staining based FACS analysis (reference value: 42.22%). The format is functional.
Assay [10] has as its system A549. Put plainly: Cytotoxicity against human A549 cells after 48 hrs by MTT assay relative to fluorouracil. The format is functional.
Assay [11] concerns MDA-MB-231. Put plainly: Induction of cell cycle arrest in human MDA-MB-231 cells assessed as accumulation at subG1 phase at 20 uM after 48 hrs by propidium iodide staining based FACS analysis (reference value: 1.69%). The format is functional.
The test system of assay [12] is MDA-MB-231. Put plainly: Induction of cell cycle arrest in human MDA-MB-231 cells assessed as accumulation at G2/M phase at 40 uM after 48 hrs by propidium iodide staining based FACS analysis (reference value: 18.12%). The class given is functional.
The test system of assay [13] is MDA-MB-231. Put plainly: Induction of cell cycle arrest in human MDA-MB-231 cells assessed as accumulation at S phase at 40 uM after 48 hrs by propidium iodide staining based FACS analysis (reference value: 42.22%). The format is functional.
Assay [14] concerns MDA-MB-231. Nature of the assay: Induction of cell cycle arrest in human MDA-MB-231 cells assessed as accumulation at G2/M phase at 20 uM after 48 hrs by propidium iodide staining based FACS analysis (reference value: 18.12%). The class given is functional.
The test system of assay [15] is MDA-MB-231. Nature of the assay: Induction of cell cycle arrest in human MDA-MB-231 cells assessed as accumulation at G2/M phase at 80 uM after 48 hrs by propidium iodide staining based FACS analysis (reference value: 18.12%). The class given is functional.
The subject of assay [16] is MDA-MB-231. Put plainly: Induction of cell cycle arrest in human MDA-MB-231 cells assessed as accumulation at G0/G1 phase at 20 uM after 48 hrs by propidium iodide staining based FACS analysis (reference value: 37.97%). The class given is functional.
Assay [17] has as its system MDA-MB-231. Put plainly: Induction of cell cycle arrest in human MDA-MB-231 cells assessed as accumulation at S phase at 20 uM after 48 hrs by propidium iodide staining based FACS analysis (reference value: 42.22%). The class given is functional.

Consider `COc1ccc(CNc2ccnc(NC3CCN(S(C)(=O)=O)CC3)n2)cc1`, for which the IC50 in the assay on A549 [1] worked out at 51.6 µM; in the assay on HepG2, 51.7 µM; in the assay on MDA-MB-231 [2] it was 33.7 µM; in the assay with MCF7, 57.2 µM.
`CS(=O)(=O)N1CCC(Nc2ncc(Cl)c(NCc3ccccc3)n2)CC1`: the IC50 in the assay with A549 [1] is 46.8 µM; in the assay with HepG2, above 200 µM; in the assay with MDA-MB-231 [2], 11.7 µM; with MCF7 it was 32.4 µM.
Taken in the same sequence, the figures for `CS(=O)(=O)N1CCC(Nc2nccc(NCc3ccccc3)n2)CC1` were 42.5 µM, 149 µM, 60.8 µM and 98.5 µM.
For `CS(=O)(=O)N1CCC(Nc2ncc(Cl)c(NCCc3ccc(Cl)cc3)n2)CC1`, in that order: above 200 µM, above 200 µM, above 200 µM and above 200 µM.
Take `COc1ccc(Nc2nc(NC3CCN(S(C)(=O)=O)CC3)ncc2Cl)cc1`: the IC50 with A549 [1], with HepG2, in the assay with MDA-MB-231 [2] and with MCF7 was above 200 µM throughout.
For `CS(=O)(=O)N1CCC(Nc2ncc(Cl)c(Nc3ccccc3)n2)CC1`, the IC50 in the assay on A549 [1], in the assay on HepG2, in the assay on MDA-MB-231 [2] and with MCF7 was above 200 µM each time.
For `COc1ccc(CCNc2nc(NC3CCN(S(C)(=O)=O)CC3)ncc2Cl)cc1`, the IC50 in the assay on A549 [1], with HepG2, with MDA-MB-231 [2] and in the assay on MCF7 was above 200 µM each time.
As for `O=c1[nH]cc(F)c(=O)[nH]1` [FLUOROURACIL], the IC50 in the assay on MDA-MB-231 [2] turned out to be 24.6 µM; in the assay with MCF7 it was 39.9 µM.
As to `COc1ccc(CCNc2nccc(NC3CCN(S(C)(=O)=O)CC3)n2)cc1`, the IC50 in the assay with A549 [1] is 21.4 µM; with HepG2 it was 20 µM; with MDA-MB-231 [2] it was 15.8 µM; with MCF7, 32.8 µM.
Consider `CN1CCN(c2ccnc(Nc3ccc(Cl)cc3)n2)CC1`, for which the IC50 with A549 [1], in the assay with HepG2, with MDA-MB-231 [2] and with MCF7 was above 200 µM throughout.
For the compound `CN1CCN(c2nccc(NCc3ccccc3)n2)CC1`, the IC50 with A549 [1], with HepG2, in the assay with MDA-MB-231 [2] and in the assay on MCF7 was above 200 µM throughout.
As to `COc1ccccc1CCNc1nccc(N2CCN(C)CC2)n1`, the IC50 with A549 [1], in the assay with HepG2, in the assay with MDA-MB-231 [2] and in the assay with MCF7 was above 200 µM each time.
Consider `COc1ccc(CNc2nc(NC3CCN(S(C)(=O)=O)CC3)ncc2Cl)cc1`, for which the IC50 is 60.9 µM in the assay with A549 [1], above 200 µM with HepG2, 34.1 µM in the assay on MDA-MB-231 [2] and 64.8 µM in the assay with MCF7.
For `COc1cccc(Nc2nccc(NC3CCN(S(C)(=O)=O)CC3)n2)c1`, the IC50 with A549 [1] was above 200 µM; in the assay on HepG2 it was 67.9 µM; in the assay with MDA-MB-231 [2], 109 µM; in the assay on MCF7, 72.1 µM.
For `COc1ccc(CNc2nccc(NC3CCN(S(C)(=O)=O)CC3)n2)cc1`, the Activity is 1.03% in the assay with MDA-MB-231 [3]; “Dose-dependent effect” in the assay on MDA-MB-231 [5]; 31.01% in the assay on MDA-MB-231 [6]; 1.26% in the assay on MDA-MB-231 [7]; 32.55% in the assay with MDA-MB-231 [8]; 26.78% with MDA-MB-231 [9]. For the same compound, the Activity in the assay on MDA-MB-231 [11] worked out at 1.09%; in the assay on MDA-MB-231 [12] it was 36.51%; with MDA-MB-231 [13], 29.91%; in the assay with MDA-MB-231 [14] it was 33.79%; in the assay with MDA-MB-231 [15], 40.95%; with MDA-MB-231 [16], 33.09%. For the same compound, the Activity in the assay with MDA-MB-231 [17] is 32.03%. Further, the “Ratio IC50” value in the assay on MDA-MB-231 [4] and in the assay with A549 [10] was 2 in each case. The IC50 in the assay on A549 [1] amounted to 12.8 µM; with HepG2 it was 20.2 µM; with MDA-MB-231 [2], 7.46 µM; in the assay on MCF7, 16.2 µM.
Turning to `COc1cccc(Nc2ccnc(NC3CCN(S(C)(=O)=O)CC3)n2)c1`, the IC50 in the assay with A549 [1] is above 200 µM; in the assay on HepG2, 86.6 µM; with MDA-MB-231 [2], 29.4 µM; in the assay on MCF7, 77.8 µM.
For `COc1ccc(Nc2nccc(NC3CCN(S(C)(=O)=O)CC3)n2)cc1`, in that order: 91.7 µM, 86.2 µM, 57.7 µM and above 200 µM.
For `COc1cccc(Nc2ccnc(N3CCN(C)CC3)n2)c1`, in that order: above 200 µM, above 200 µM, above 200 µM and above 200 µM.
Consider `COc1ccc(CNc2ccnc(N3CCN(C)CC3)n2)cc1`, for which the IC50 in the assay on A549 [1], in the assay on HepG2, with MDA-MB-231 [2] and with MCF7 was above 200 µM throughout.
Regarding `COc1ccc(Nc2nccc(N3CCN(C)CC3)n2)cc1`, the IC50 in the assay on A549 [1], with HepG2, in the assay with MDA-MB-231 [2] and in the assay with MCF7 was above 200 µM in each case.
With `CS(=O)(=O)N1CCC(Nc2nccc(Nc3ccc(Cl)cc3)n2)CC1`, the IC50 in the assay on A549 [1] is above 200 µM; in the assay with HepG2 it was 78.6 µM; with MDA-MB-231 [2] it was above 200 µM; with MCF7, above 200 µM.
For `CS(=O)(=O)N1CCC(Nc2ncc(Cl)c(NCCc3ccccc3)n2)CC1`, the IC50 in the assay with A549 [1] is above 200 µM; in the assay with HepG2, 123 µM; in the assay with MDA-MB-231 [2], above 200 µM; in the assay on MCF7 it was above 200 µM.
Turning to `CS(=O)(=O)N1CCC(Nc2ncc(Cl)c(Nc3ccc(Cl)cc3)n2)CC1`, the IC50 in the assay on A549 [1], in the assay on HepG2, in the assay on MDA-MB-231 [2] and in the assay with MCF7 was above 200 µM throughout.
`CS(=O)(=O)N1CCC(Nc2ccnc(Nc3ccc(Cl)cc3)n2)CC1`: the IC50 was above 200 µM in the assay on A549 [1], 92.6 µM with HepG2, 102 µM in the assay with MDA-MB-231 [2] and above 200 µM with MCF7.
Consider `COc1cccc(Nc2nc(NC3CCN(S(C)(=O)=O)CC3)ncc2Cl)c1`, for which the IC50 in the assay on A549 [1], in the assay with HepG2, with MDA-MB-231 [2] and in the assay with MCF7 was above 200 µM throughout.
